Bioassay records from PubChem BioAssay.
In the library only some 4.5% were active in any assay of this set; here they are far more common.
TAAR1 ag: human TAAR1 agonism; AID 624467; activation, % at 3 µM; CHO RD-HGA16 TAAR1, Fluo-8 calcium fluorescence; vehicle wells 0%, saturating PEA agonist 100%; actives 0.99% (n = 360,000);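 active = activation above the mean activation of all test compounds in the run plus 3 SD, cut at about 38% in these data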
Target sequence (Q96RJ0 whole entry, looked up): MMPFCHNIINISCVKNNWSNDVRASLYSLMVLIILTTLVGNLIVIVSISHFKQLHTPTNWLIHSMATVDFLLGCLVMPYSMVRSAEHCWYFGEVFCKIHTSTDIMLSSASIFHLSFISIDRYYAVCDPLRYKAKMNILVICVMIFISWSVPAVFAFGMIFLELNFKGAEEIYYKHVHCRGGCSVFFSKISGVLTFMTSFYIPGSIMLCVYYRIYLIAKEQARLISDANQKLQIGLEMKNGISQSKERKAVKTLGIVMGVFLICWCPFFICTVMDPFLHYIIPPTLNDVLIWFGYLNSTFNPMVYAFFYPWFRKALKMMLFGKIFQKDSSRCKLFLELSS
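Signal – calcium-sensitive Fluo-8 signal, excitation 470-495, emission 515-575 nm · System – RD-HGA16 (CHO) cells co-expressing Gα16 and hTAAR1 · Incubation – 17-24 h seeding, 75 min 37 °C dye, 30 min RT · Compound dosing – 3 µM single concentration · Repeats – no replicates (n 1)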
OX1R antag-1: blocks the human orexin 1 receptor | actives 0.43% (n = 330,000) | CHO/OX1R cells, Fluo-8 calcium fluorescence, orexin A | O43613 | AID 434989 | inhibition, % at 5 µM;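 active = inhibition above its plate's threshold, mean inhibition of all tested compounds on the plate plus 3 SD, cut at about 37% in these data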;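 note: 0% = orexin A challenge wells and 100% = SB-334867-A antagonist wells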
GPR7 antagonist: blocks human GPR7 receptor signaling; AID 1861; actives 1.1% (n = 290,000); GPR7-expressing cells, fluorescence antagonist assay; P48145; inhibition, % at 4.4 µM; in the data active = inhibition above about 16%, passing the limit was not always enough;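 note: cells stimulated with the agonist NPW; 0% = agonist with vehicle and 100% = vehicle without agonist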
CHO parental Ca: counter-screen for OX1R antagonists: effect in parental CHO cells; parental CHO-K1, ATP-induced calcium, Fluo-8 fluorescence; inhibition, % at 5.6 µM; actives 0.63% (n = 330,000);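 active = inhibition above that plate's mean sample inhibition plus 3 SD, cut at about 26% in these data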;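 note: 0% = ATP-challenged DMSO wells and 100% = DMSO wells without ATP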
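Assay system – parental CHO cells · Reagent – ATP stimulus · Detection – intracellular calcium via Fluo-8 no-wash fluorescent dye · Evaluation – percent inhibition of ATP-evoked calcium rise, normalized to controls · Controls – ATP wells versus no-ATP DMSO wells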
OX1R antag-2: OX1R (human) antagonism | O43613 | OX1R-expressing cells, FRET antagonist read-out | inhibition, % at 6.6 µM | actives 1.8% (n = 330,000) | AID 485270; in the data active = inhibition mostly above about 38%, no sharp cut-off; inactive = mostly below about 40%;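 note: 0% = agonist challenge alone and 100% = reference antagonist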
TAAR1 antag: antagonists of human TAAR1. AID 624466. actives 1.5% (n = 360,000). inhibition, % at 3 µM. CHO RD-HGA16 TAAR1, Fluo-8 calcium fluorescence, antagonist;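 active = inhibition above a per-plate cutoff, the mean inhibition of test compounds on that plate plus 3 SD, cut at about 49% in these data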;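 note: 0% = DMSO plus EC80 beta-PEA response and 100% = DMSO alone without agonist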
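Test system – hTAAR1-expressing CHO RD-HGA16 cells, Gα16-coupled · Reagent – β-PEA at EC80 concentration, post-compound challenge · Compound dosing – 3 µM, single point · Timing – 140 s kinetic read after compound, 140 s after agonist · Detection – Fluo-8 intracellular calcium dye fluorescence, real-time kinetic reads · Control set – DMSO and EC80 PEA controls · Repeats – n of 1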
TAAR1 ag confirm: human TAAR1 agonism, confirmed. shares compounds with TAAR1 ag. CHO RD-HGA16 TAAR1, Fluo-8 calcium fluorescence; scaled: DMSO 0%, maximal phenethylamine 100%. activation, % at 3 µM. actives 82% (n = 2,400);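 active = activation above a cutoff set at the run's mean compound activation plus 3 SD, cut at about 39% in these data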
Ga16 ag counter: nonselective agonist in parental cells, TAAR1 agonist counter-screen; actives 50% (n = 2,400); activation, % at 3 µM; AID 651787; shares compounds with TAAR1 ag; CHO-Ga16 parental, Fluo-8 calcium fluorescence; normalized to maximal ATP response, DMSO zero;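 active = activation above the run cutoff, the mean activation over all tested wells plus 3 SD, cut at about 12% in these data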;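 note: 0% = DMSO wells and 100% = maximal ATP response on the peak over basal ratio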
TAAR1 desensitize: human TAAR1 agonist that also desensitizes the receptor; shares compounds with TAAR1 ag; CHO RD-HGA16 hTAAR1, Fluo-8 calcium, beta-PEA response inhibition; actives 46% (n = 2,400); AID 651951; inhibition, % at 3 µM;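 active = inhibition above the run cutoff, the mean inhibition of all test compounds plus 3 SD, cut at about 49% in these data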;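 note: beta-PEA stimulus applied at its EC80; loss of beta-PEA calcium signal after compound pretreatment read as receptor desensitization; 0% = DMSO with beta-PEA at EC80 and 100% = DMSO alone without agonist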
Ga16 antag count: counter-screen for TAAR1 agonists: nonselective Ga16 antagonists | shares compounds with TAAR1 ag | CHO-Ga16 ATP-induced calcium, Fluo-8 fluorescence | inhibition, % at 3 µM | actives 39% (n = 2,400) | AID 651952;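 active = inhibition above the plate's mean compound inhibition plus 3 SD, computed per plate, cut at about 22% in these data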;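 note: 0% = EC80 ATP with DMSO and 100% = DMSO wells without ATP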
Starred values were filed as active, the others as inactive; . = not tested or not shown.

SMILES	TAAR1 ag	OX1R antag-1	GPR7 antagonist	CHO parental Ca	OX1R antag-2	TAAR1 antag	TAAR1 ag confirm	Ga16 ag counter	TAAR1 desensitize	Ga16 antag count
CN1C[C@H](CO)C[C@@H]2c3cccc4[nH]cc(c34)C[C@H]21	42*	-11	-13	-6	2	1	57*	0	20	-4
O=C1NC(=O)N(c2ccccc2)C(=O)/C1=C/C=C/c1ccco1	57*	-17	-6	-6	2	40	30	13*	22	2
Cc1c(C=C2C(=O)NC(=O)NC2=O)c(=O)n(-c2ccccc2)n1C	3	-4	-10	-5	13	2	.	.	.	.
Cc1ccc(-[n+]2c(Cc3nn(-c4ccccc4)c(C)[n+]3-c3ccc(C)cc3)nn(-c3ccccc3)c2C)cc1	2	.	.	.	.	1	.	.	.	.
C=CCN1C[C@@H](C)N(C(c2ccc(C(=O)N(CC)CC)cc2)c2cccc(OC)c2)C[C@@H]1C (some centres not stated)	2	-13	.	-17	11	-16	.	.	.	.
COc1cc(CCN)ccc1O	90*	-10	.	-9	9	31	87*	4	67*	7
Cc1ccc(N2C(=O)NC(=O)/C(=C\C=C\c3ccco3)C2=O)cc1C	54*	-7	-8	-3	11	35	76*	48*	69*	29*
Cc1ccccc1CCNCc1cc2cccc(C)c2[nH]c1=O	108*	-54	-5	-15	8	86*	112*	17*	98*	7
O=C(O)CC1OCC=C2CN3CCC45c6ccccc6NC4C1C2CC35 (configuration not stated)	0	-5	-11	-18	6	3	.	.	.	.
COc1ccc(C(c2nnnn2-c2ccc(OC)cc2)N2CCC(n3c(=O)[nH]c4ccccc43)CC2)cc1 (configuration not stated)	12	.	.	.	.	44	.	.	.	.
COC(=O)C1(F)C(=O)NC(=O)NC1O (configuration not stated)	2	.	.	.	.	-20	.	.	.	.
CN1/C(=C\C=C2C(=O)NC(=O)NC2=O)C(C)(C)c2ccccc21	86*	35	6	41*	112*	34	21	27*	22	25*
COc1cc(O)cc2c1C(=O)O[C@@H](C)CCCC(=O)CCCCC2	62*	-24	29	-19	10	19	30	10	10	18
CCN(CC)C(=O)c1ccc(NC(=O)c2cccc(C(F)(F)F)c2)cc1	1	-21	-9	8	31	19	.	.	.	.
O=c1[nH]c2ccccc2n1C1CCN(C(c2cccc3ccccc23)c2nnnn2-c2ccc3c(c2)OCCO3)CC1 (configuration not stated)	18	.	.	.	.	45	.	.	.	.
O=C1NC(=O)C(=Cc2coc3ccc(O)cc3c2=O)C(=O)N1	-1	-6	-13	-6	25	9	.	.	.	.
c1ccc2c(NC3=NCCS3)cccc2c1	43*	-40	-5	-31	27	-1	82*	15*	47	5
COc1cccc(CNCCc2cccc(F)c2)c1OC	66*	-36	-4	-15	4	-10	77*	1	44	9
CC(Cc1ccccc1Sc1ccccc1)N(C)C (configuration not stated)	48*	-19	-4	-24	-1	9	70*	2	12	10
O=C1CCC2(O)C3Cc4ccc(O)c5c4C2(CCN3Cc2ccoc2)C1O5 (configuration not stated)	4	.	.	.	.	-20	.	.	.	.
COc1ccc(NP(=O)(Oc2ccc(Cl)cc2)Oc2ccc(Cl)cc2)cc1OC	-1	-26	0	-17	32	39	.	.	.	.
COc1ccccc1CCNCc1ccc(OC)c(OC)c1OC	62*	-21	1	-25	0	55*	85*	3	74*	0
